The values that follow come from ChEMBL document CHEMBL2331550, “Design, synthesis and structure-activity relationship of novel tricyclic benzimidazolone derivatives as potent 18 kDa translocator protein (TSPO) ligands” (Bioorg Med Chem, 2013).

The target of data set [1] is Translocator protein (Rattus norvegicus) (UniProt P16257). Description: Displacement of [3H]PK11195 from TSPO in Sprague-Dawley rat kidney mitochondria at 100 nM after 1 hr by liquid scintillation counting analysis. On the technique in general: Displacement assays read how much labelled ligand stays bound in the presence of the test substance.
Data set [2] can be described thus: Metabolic stability in rat liver S9 fraction assessed as compound remaining at 1 uM after 30 mins. In kind it is ADME, subcellular. Particulars: read-out: Stability.
The next data set concerns the target Translocator protein (Rattus norvegicus, UniProt P16257). Description: Displacement of [3H]PK11195 from TSPO in Sprague-Dawley rat kidney mitochondria after 1 hr by liquid scintillation counting analysis.
For another data set, the species on record is Rattus norvegicus. Briefly: Displacement of [3H]flumazenil from CBR in Sprague-Dawley rat cerebral cortex membrane at 10 uM after 1 hr by liquid scintillation counting analysis. It is filed as tissue-based. A digest of the protocol:
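Male SD rat cerebral cortex was homogenised in potassium phosphate buffer (200 mM KCl, 20 mM KOH, 20 mM KH2PO4, pH 7.4) and washed at 32,500×g. Membranes were incubated with 1.0 nM [3H]-flumazenil (final) and 10 µM test compound for 1 h at 25 °C, then GF/B-filtered and counted by scintillation. Nonspecific binding was taken with […]. Percent inhibition of specific binding was measured in duplicate.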

Data set [3] in a line: Metabolic stability in rat liver S9 fraction assessed as compound remaining at 10 uM after 30 mins. It is filed as ADME, subcellular. Particulars: read-out: Stability.
A short description of data set [4]: Aqueous solubility of the compound at pH 2.5. It is filed as physicochemical.
Data set [5] can be described thus: Aqueous solubility of the compound at pH 7.4. In kind it is physicochemical.

Converted amounts (≈) assume the structure as drawn.

Sequence of Translocator protein (P16257 whole entry, looked up): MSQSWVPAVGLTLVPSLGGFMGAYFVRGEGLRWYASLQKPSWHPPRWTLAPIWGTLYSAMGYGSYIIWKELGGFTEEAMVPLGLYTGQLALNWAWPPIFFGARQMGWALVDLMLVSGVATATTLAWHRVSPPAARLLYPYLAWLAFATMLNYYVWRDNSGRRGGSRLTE
Sequence of Translocator protein (Rattus norvegicus) (P16257 whole entry, looked up): as above

In the case of `CN(C(=O)Cn1c(=O)[nH]c2ccc(-c3ccccc3)cc21)c1ccccc1`, in data set [1], the inhibition (as a rule, the relative decrease from the control value, in per cent) worked out at 86%.

Consider `CN(C(=O)Cn1c(=O)n2c3c(cc(-c4ccncc4)cc31)CCC2)c1ccccc1`, for which the remaining at 0.5 h, 1 µM in data set [2] turned out to be 3%.

On to `CN(C(=O)Cn1c(=O)n2c3c(cc(-c4ccccc4)cc31)CCC2)c1ccccn1`, for which, on Translocator protein, the affinity corresponds to a Ki of 2.5 nM. The same molecule gave an inhibition in the data set listed under Rattus norvegicus of 34%. Further, in data set [2], the remaining at 0.5 h, 1 µM came to 0%.

In the case of `COc1cccc(-c2cc3c4c(c2)n(CC(=O)N(C)c2ccccc2)c(=O)n4CCC3)c1`, the remaining at 0.5 h, 1 µM in data set [2] is 1%.

Take `CN(C(=O)Cn1c(=O)n2c3c(cc(-c4cccc(C(F)(F)F)c4)cc31)CCC2)c1ccccc1`: the remaining at 0.5 h, 1 µM in data set [2] was determined as 0%.

With `CN(C(=O)Cn1c(=O)n2c3c(cc(-c4ccccc4)cc31)CCC2)c1cccc(Cl)c1`, on Translocator protein, affinity was put at a Ki of 0.44 nM. Besides, the inhibition in the data set listed under Rattus norvegicus is 3%. For the same molecule, the remaining at 0.5 h, 1 µM in data set [2] amounted to 0%.

For `O=C(Cn1c(=O)n2c3c(cc(-c4ccccc4)cc31)CCC2)Nc1ccccc1`, at Translocator protein, the Ki (usually the equilibrium dissociation constant of an inhibitor or competing ligand from its target) came to 33 nM. Besides, the inhibition in the data set filed under Rattus norvegicus is 27%. Further, the remaining at 0.5 h, 1 µM in data set [2] was found to be 62%.

`CN(C(=O)Cn1c(=O)n2c3c(cc(-c4ccccc4)cc31)CCC2)c1cccnc1` registered a Ki on Translocator protein of 2.1 nM. The inhibition in the data set listed under Rattus norvegicus came out at 36%. Also, the remaining at 0.5 h, 1 µM in data set [2] is 0%.

`CN(C(=O)Cn1c(=O)n2c3c(cc(-c4ccc(C(F)(F)F)cc4)cc31)CCC2)c1ccccc1`: the remaining at 0.5 h, 1 µM in data set [2] came out at 0%.

`CN(C(=O)Cn1c(=O)n2c3c(cc(-c4ccccn4)cc31)CCC2)c1ccccc1`: the remaining at 0.5 h, 1 µM in data set [2] amounted to 0%.

In turn, `CN(C(=O)Cn1c(=O)n2c3c(cc(-c4ccccc4)cc31)CCCC2)c1ccccc1` had a Ki on Translocator protein of 0.32 nM. In the data set filed under Rattus norvegicus, this molecule yielded an inhibition of 30%. In addition, the remaining at 0.5 h, 1 µM in data set [2] amounted to 1%.

`CN(C(=O)Cn1c(=O)n2c3c(cc(-c4ccccc4)cc31)CCC2)c1ccncc1` displayed a Ki on Translocator protein of 15 nM. In the data set listed under Rattus norvegicus, this molecule registered an inhibition of 24%. The remaining at 0.5 h, 1 µM in data set [2] was 0%.

`CN(C(=O)Cn1c(=O)n2c3c(cc(Br)cc31)CCC2)c1ccccc1`: the remaining at 0.5 h, 10 µM in data set [3] was 0%.

At Translocator protein, `CN(C(=O)Cn1c(=O)n2c3c(cc(-c4ccccc4)cc31)CCC2)c1ccc(Cl)cc1` displayed a Ki of 0.13 nM. Besides, in the data set filed under Rattus norvegicus, the inhibition was 4%. Also, the remaining at 0.5 h, 1 µM in data set [2] was 0%.

For the molecule `CN(C(=O)Cn1c(=O)n(C)c2ccc(-c3ccccc3)cc21)c1ccccc1`, the inhibition in data set [1] was 100%.

For `COc1ccc(N(C)C(=O)Cn2c(=O)n3c4c(cc(-c5ccccc5)cc42)CCC3)cc1`, the remaining at 0.5 h, 10 µM in data set [3] was 0%. The molecule further returned a Ki at Translocator protein of 0.73 nM. The molecule also had an inhibition in the data set filed under Rattus norvegicus of 3%.

Take `CN(C(=O)Cn1c(=O)n2c3c(cc(Nc4cccnc4)cc31)CCC2)c1ccccc1`: the figures for the solubility in data set [4] and in data set [5] were above 1000 µg/mL and 4 µg/mL (≈ 9.67 µM), respectively. The remaining at 0.5 h, 1 µM in data set [2] was 41%.

The molecule `CN(C(=O)Cn1c(=O)n2c3c(cc(-c4ccccc4)cc31)OCC2)c1ccccc1` registered a Ki at Translocator protein of 0.21 nM. The same molecule displayed an inhibition in the data set filed under Rattus norvegicus of 68%. Also, the remaining at 0.5 h, 1 µM in data set [2] is 1%.

On to `CN(C(=O)Cn1c(=O)n2c3c(cc(-c4cccnc4)cc31)CCC2)c1ccccc1`, for which, in data set [3], the remaining at 0.5 h, 10 µM came to 0%.

With `CCCN(CCC)C(=O)Cn1c(=O)n2c3c(cc(-c4ccccc4)cc31)CCC2`, on Translocator protein, the Ki is 1.7 nM. The molecule further came in with an inhibition in the data set filed under Rattus norvegicus of 11%. The remaining at 0.5 h, 1 µM in data set [2] stood at 1%.

Turning to `CN(C(=O)Cn1c(=O)n2c3c(cccc31)CCC2)c1ccccc1`, the remaining at 0.5 h, 10 µM in data set [3] was found to be 0%.

`CN(C(=O)Cn1c(=O)n2c3c(cc(-c4ccccc4)cc31)CCC2)c1ccccc1` returned a Ki on Translocator protein of 0.94 nM. The inhibition in the data set filed under Rattus norvegicus was found to be 14%. The remaining at 0.5 h, 1 µM in data set [2] is 12%.

As to `COc1cccc(N(C)C(=O)Cn2c(=O)n3c4c(cc(-c5ccccc5)cc42)CCC3)c1`, the Ki at Translocator protein came to 0.28 nM. In the data set filed under Rattus norvegicus, the inhibition was determined as 6%. For the same molecule, the remaining at 0.5 h, 1 µM in data set [2] turned out to be 0%.

On to `COc1ccc(-c2cc3c4c(c2)n(CC(=O)N(C)c2ccccc2)c(=O)n4CCC3)cc1`, for which, in data set [3], the remaining at 0.5 h, 10 µM amounted to 2%.

For the molecule `CN(Cc1ccccc1)C(=O)Cn1c(=O)n2c3c(cc(-c4ccccc4)cc31)CCC2`, affinity at Translocator protein was put at a Ki of 0.23 nM. Besides, the inhibition in the data set listed under Rattus norvegicus came out at 72%. In data set [2], the remaining at 0.5 h, 1 µM worked out at 1%.
